Assay outcomes deposited in PubChem BioAssay by several laboratories.
bCat nuc transl = alters nuclear translocation of beta-catenin in HeLa cells; immunofluorescence imaging; nuclear translocation activity, % at 5 µM; 0.3% of 190,000 active; AID 1665;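 active = nuclear translocation activity above 50% at 5 µM, with a well cell count of 50 or more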;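 also: per-cell ratio of nuclear to cytoplasmic median beta-catenin stain intensity; plate controls were DMSO negative control for no effect and GSK-3 inhibitor IX positive control for full effect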
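Read-out: Nuclear/cytoplasmic beta-catenin signal ratio, % activation | Assay system: Human HeLa cell line | Times: 24 h compound exposure at 37°C, 5% CO2 | Signal: Fluorescence imaging of beta-catenin antibody stain plus DAPI | Dosing: 5 µM primary, 0.02–20 µM confirmation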
Dynein cargo inh = dynein cargo transport inhibition. 0.47% of 220,000 active. 3617.4 mouse cells, GR-EGFP nuclear translocation imaging; test concentration mostly 20 µM; stimulated with dexamethasone, 1 µM; hits give low values. z-score, hits read low;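 active = plate z-score of nuclear minus cytoplasmic receptor signal below a set negative limit, without overly bright fluorescence or cell loss, cut at about -3.5 in these data, passing the limit was not always enough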;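 also: z-score of nuclear minus cytoplasmic ring GR-EGFP intensity difference per well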
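Buffer or medium: tet-free, stripped-serum medium; reagent: dexamethasone at 1.0 µM final, 30 min; incubation: 48 h induction, 1 h compound, 30 min dex at 37 °C; measured by: formaldehyde fixation, Hoechst nuclear stain, 10x automated fluorescence imaging; read-out: nuclear-to-cytoplasmic GR-EGFP distribution per well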
Hsp70 act = switches on Hsp70 transcription | HeLa Hsp70 promoter luciferase reporter, luminescence; scaled: vehicle 0, proteasome-inhibitor control 100% | 0.04% of 200,000 active | activation, % at 10 µM | AID 1203;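 active = activation above the mean across all tested compounds plus 3 SD, cutoff set per campaign, cut at about 5.5% in these data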;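 also: 100% = MG132 at 30 µM as the positive control and 0% = DMSO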
Autophagy HCS = alters autophagy in cells; MEF GFP-LC3 puncta imaging; test concentration mostly 10 µM; calls only at 10 µM (by protocol); 0.98% of 190,000 active; AID 463193;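 active = percentage of spot-positive cells more than 3 SD above its plate mean, without a fluorescence outlier flag or 80% toxicity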;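 also: spot-positive cell cutoff set from DMSO-treated cells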
MT stabilizer = microtubule stabilization, imaging screen; % tubulin-high responders, % at 10 µM; HeLa tubulin immunostaining HCS, 24 h; share of cells brighter than vehicle mean+2SD; 0.83% of 200,000 active;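 active = plate Z-score above 3 for both tubulin-high and condensed-nucleus cell shares, with cell loss under 80%, at 10 µM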;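 also: anti alpha tubulin signal scored within the nucleus-defined area of each cell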
An asterisk follows results filed as active; i = inactive; / = no result given; + = active, no number. Rows were chosen to be rich in hits. Some 2.1% of all compounds tested hit in one or more screens of this group.

SMILES | bCat nuc transl | Dynein cargo inh | Hsp70 act | Autophagy HCS | MT stabilizer
O=c1c2ccccc2oc2nc(-c3cccs3)n(CCc3ccccc3)c(=O)c12 | -2.5 | -0.133 | -0.4 | i | 1.8
COc1ccc(-n2c(=O)c(NC(=O)c3ccccc3)c3n(c2=S)CCCCC3)cc1 | 0.5 | 1.67 | -0.2 | + | 1.3
COc1ccc(C2NC(=S)NC(C)=C2C(=O)Nc2ccccn2)cc1OC (stereo not drawn) | -1.7 | 1.6 | -0.4 | + | 4.7
Cc1ccc(C(=O)NC2CCN(CC(=O)Nc3cccc([N+](=O)[O-])c3)CC2)cc1 | 0.8 | -0.268 | -0.2 | i | 1.5
COc1ccc(N(C(=O)c2ccco2)S(=O)(=O)c2cc(Cl)c(Cl)cc2Cl)cc1 | / | 0.451 | -0.1 | i | 32.6*
CN(NC(=O)c1cccc(Cl)c1)c1nc(-c2ccccc2)nnc1C(F)(F)F | 0.2 | -0.747 | -0.3 | i | 39.5*
O=C(COC(=O)[C@H](Cc1ccccc1)NC(=O)c1ccco1)NC(c1ccccc1)c1ccccc1 | -1.4 | 0.596 | 0.5 | i | 3.5
Cc1ccc(C(=O)CSc2nnc3c4ccccc4nc(C(C)(C)C)n23)cc1 | 0.1 | -0.653 | -0.3 | i | 25.7*
Cc1c(Cc2ccc3c(c2)OCO3)sc(NC(=O)c2ccccc2)c1C(N)=O | -0.4 | -0.843 | -0.1 | i | 5.5
O=C(Nc1ccccc1)c1sccc1Oc1ccc([N+](=O)[O-])cc1F | -2.5 | -0.765 | -0.5 | i | 5.3
COC(=O)/C(=C/c1cccnc1)NC(=O)c1ccccc1 | -2.8 | -0.63 | -0.3 | i | 4.2
CSCCOC(=O)c1[nH]c2c(c1C)C(=O)CC(c1ccco1)C2 (stereo not drawn) | 92.4* | -0.452 | 0.0 | i | 7.9
O=C1CN(c2nc(-c3ccccc3)c3cc(Cl)ccc3n2)c2ccccc2N1 | 0.3 | 5.41 | -0.4 | + | 1.9
CN(C1CCCCC1)S(=O)(=O)c1ccc2[nH]c(=O)oc2c1 | -0.3 | -0.243 | / | / | /
Cc1nn(Cc2ccccc2)c(Cl)c1C(=O)OC(C)C#N (stereo not drawn) | -5.1 | 1.04 | 0.0 | i | 3.4
O=c1oc2ccccc2cc1-c1nc2c(s1)CCc1ccccc1-2 | / | -2.59 | -0.3 | + | 2.6
COC(=O)c1sccc1NC(=O)c1ccc(Cl)s1 | -1.1 | 0.149 | 0.1 | i | 3.7
COCCOC(=O)c1[nH]c2c(c1C)C(=O)CC(c1ccc(N(C)C)cc1)C2 (stereo not drawn) | -0.9 | -0.514 | -0.2 | i | 2.0
COc1ccc2cc3cc(C(=O)Nc4ccccc4N4CCN(C)CC4)oc3nc2c1 | -0.9 | -0.143 | -0.4 | + | 43.4
CCCCC(=O)Nc1nc(C)c(-c2csc(Nc3ccccc3OC)n2)s1 | 7.7 | -0.147 | -0.3 | i | 33.2
CCCCNC(=S)N(C)/N=C/c1c(C)[nH]c2ccccc12 | / | -0.12 | -0.3 | + | 2.0
Cc1ccc2nc(Cl)c(/C=N/Nc3ccc(C(=O)O)cc3)cc2c1 | 0.8 | 0.521 | / | / | /
CNC(=O)CN(c1cc(OCCOC)c(Cl)cc1Cl)S(=O)(=O)c1ccc(OC)cc1 | -1.8 | -0.307 | 0.1 | i | 15.8*
CCCCN1C(=O)/C(=C/C=C2\SCCN2C)SC1=S | -2.2 | 0.115 | 0.1 | i | 1.9
CCn1c(C(=O)Nc2ccsc2C(=O)OC)cc2sc(Cl)cc21 | / | 1.23 | -0.5 | + | 3.7
SMILES | bCat nuc transl | Dynein cargo inh | Hsp70 act | Autophagy HCS | MT stabilizer
O=C(NCCO)/C(=C/c1ccc2c(c1)OCO2)NC(=O)c1ccc(Br)cc1 | -0.5 | 1.65 | -0.2 | + | 3.3
CCn1c(SCC(=O)N/N=C/c2ccc(O)c(OC)c2)nc2ccccc21 | -1.1 | 0.603 | -0.2 | i | 2.4
C[C@H](N=C1NS(=O)(=O)c2ccccc21)C(=O)OCc1cc([N+](=O)[O-])cc2c1OCOC2 | -1.8 | 0.29 | / | / | /
Cn1c(-c2c(N)n(-c3ccccc3)c3nc4ccccc4nc23)nc2ccccc21 | 2.8 | -0.0798 | 0.0 | + | 2.3
COC(=O)[C@@]1(Cc2ccc(OC)cc2)[C@@H]2C(=CC(=O)[C@H]2CC(=O)C(=O)N(C)C)CN1C(=O)c1ccccc1 | -0.7 | -4.77* | 1.4 | i | 10.9
Cc1cc(C(C)(C)C)ccc1OCCCCN1CCCC1 | 7.7 | -0.686 | -0.1 | i | 4.1
COc1ccc2c(c1)C(=O)N(c1ccccc1OC)C(=O)C2 | / | -1.05 | 0.0 | i | 3.3
COc1ccc(NC(=S)NC(=O)/C=C/c2ccco2)cc1 | 0.0 | -0.0454 | 0.4 | i | 2.7
